According to publication PMC9582731 (RSC Advances, 2022):

Key:
in vitro = format: cell-based; settings: mouse
[1] = test system: λ-carrageenan-induced mouse paw edema; assay: λ-carrageenan-induced mouse paw edema test; format: in vivo; settings: 10 mg kg^−1 i.g., 2 h before λ-carrageenan, at 2–6 h, ICR mice
Outline: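 Test compound given at a low and a high dose, alongside a blank group, a carrageenan-only model group and an indomethacin positive-control group; paw swelling induced with λ-carrageenan.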

[2] = test system: λ-carrageenan-induced paw edema tissue; assay: H&E histological examination of paw edema tissue; format: in vivo, mice; settings: treated animals vs λ-carrageenan model group
Outline: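 Mice given λ-carrageenan to induce paw edema. Groups: blank, model, indomethacin (positive control), and test compound at low and high dose. Paw tissue was examined by H&E staining for histological change or by immunohistochemical staining for TNF-α, including bone.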

[3] = test system: acetic acid-induced writhing in mice; assay: Acetic acid-induced writhing analgesic test; format: in vivo; settings: 3 days, acetic acid i.p., Kunming mice

Structure (SMILES)	IC50 (in vitro) [µM]	Effect on paw edema [1]	Histological change of paw biopsies (H&E) [2]	Effect on number of writhes ([3]; 200 mg kg^−1 i.g.)	Effect on number of writhes ([3]; 19.5 mg kg^−1 i.g.)
COc1ccc2c(c1)c(CC(=O)O)c(C)n2C(=O)c1ccc(Cl)cc1 [Indo, indomethacin]	> 100	significantly inhibited the development of edema	a reduction in the λ-carrageenan-induced inflammatory response		
COC1=C[C@@H]2[C@@H]3Cc4ccc(OC)c(O)c4[C@]2(CCN3C)CC1=O [SIN, Sinomenine]	> 100			almost no analgesic effects	
O=C(O)Cc1ccccc1Nc1c(Cl)cccc1Cl [Voltaren]					reduce the number of writhes considerably
